According to ChEMBL document CHEMBL1795327, “Novel 4-phenylpiperidine-2,6-dione derivatives. Ligands for α₁-adrenoceptor subtypes” (Eur J Med Chem, 2011):
Activity calls are given as the source filed them. The rule behind the calls is not given here.

Experiments:
[1] = target: T1, Alpha-1B adrenergic receptor (Homo sapiens, UniProt P35368); test: Displacement of [125I]BE-2254 from human adrenergic Alpha-1B receptor expressed in HEK293 cells; format: cell-based
T1 sequence (P35368 whole entry): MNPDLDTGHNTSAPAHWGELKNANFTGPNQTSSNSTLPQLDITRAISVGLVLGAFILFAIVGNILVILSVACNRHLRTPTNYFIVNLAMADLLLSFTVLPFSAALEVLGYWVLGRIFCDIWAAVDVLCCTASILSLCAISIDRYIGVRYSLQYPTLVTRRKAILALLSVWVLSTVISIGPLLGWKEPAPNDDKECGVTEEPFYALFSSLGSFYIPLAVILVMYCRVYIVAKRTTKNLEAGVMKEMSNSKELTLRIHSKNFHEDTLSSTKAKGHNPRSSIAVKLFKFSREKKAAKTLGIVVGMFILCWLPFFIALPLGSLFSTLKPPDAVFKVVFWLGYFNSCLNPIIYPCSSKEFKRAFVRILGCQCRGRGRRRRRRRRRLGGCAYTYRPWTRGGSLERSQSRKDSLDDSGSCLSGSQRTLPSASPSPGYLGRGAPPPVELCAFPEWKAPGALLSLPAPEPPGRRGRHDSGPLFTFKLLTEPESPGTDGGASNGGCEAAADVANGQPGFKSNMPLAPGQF
Procedure, shortened: (§1)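 Membranes came from HEK293 cells stably expressing human α1A-, α1B- or α1D-AR, selected with geneticin. Cells were washed in PBS pH 7.6, homogenized, and spun at 30,000 × g for 10 min. The radioligand was [125I]BE 2254. Affinities are pKi, given as mean ± SE of three experiments run in duplicate.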

[2] = target: T2, Alpha-1D adrenergic receptor (Homo sapiens, UniProt P25100); test: Displacement of [125I]BE-2254 from human adrenergic Alpha-1D receptor expressed in HEK293 cells; format: cell-based; procedure, shortened: as §1
T2 sequence (P25100 whole entry): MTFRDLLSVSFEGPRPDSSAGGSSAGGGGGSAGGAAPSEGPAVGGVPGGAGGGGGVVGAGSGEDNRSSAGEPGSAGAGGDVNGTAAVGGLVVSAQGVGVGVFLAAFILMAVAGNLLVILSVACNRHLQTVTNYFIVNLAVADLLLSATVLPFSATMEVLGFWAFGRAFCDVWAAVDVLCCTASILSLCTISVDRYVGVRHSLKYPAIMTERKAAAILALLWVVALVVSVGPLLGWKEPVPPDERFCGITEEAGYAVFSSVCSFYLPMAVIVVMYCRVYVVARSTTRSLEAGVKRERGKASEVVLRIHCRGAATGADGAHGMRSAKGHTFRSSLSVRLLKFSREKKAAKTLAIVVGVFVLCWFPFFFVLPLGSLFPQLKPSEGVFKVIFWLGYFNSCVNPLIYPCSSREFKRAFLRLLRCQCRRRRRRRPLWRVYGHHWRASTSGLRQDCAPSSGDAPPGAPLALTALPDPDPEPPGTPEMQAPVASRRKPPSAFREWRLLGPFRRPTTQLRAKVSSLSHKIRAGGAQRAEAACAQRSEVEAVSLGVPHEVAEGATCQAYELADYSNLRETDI

[3] = target: T3, Alpha-1A adrenergic receptor (Homo sapiens, UniProt P35348); test: Displacement of [125I]BE-2254 from human adrenergic alpha1A receptor expressed in HEK293 cells; format: cell-based; procedure, shortened: as §1
T3 sequence (P35348 whole entry): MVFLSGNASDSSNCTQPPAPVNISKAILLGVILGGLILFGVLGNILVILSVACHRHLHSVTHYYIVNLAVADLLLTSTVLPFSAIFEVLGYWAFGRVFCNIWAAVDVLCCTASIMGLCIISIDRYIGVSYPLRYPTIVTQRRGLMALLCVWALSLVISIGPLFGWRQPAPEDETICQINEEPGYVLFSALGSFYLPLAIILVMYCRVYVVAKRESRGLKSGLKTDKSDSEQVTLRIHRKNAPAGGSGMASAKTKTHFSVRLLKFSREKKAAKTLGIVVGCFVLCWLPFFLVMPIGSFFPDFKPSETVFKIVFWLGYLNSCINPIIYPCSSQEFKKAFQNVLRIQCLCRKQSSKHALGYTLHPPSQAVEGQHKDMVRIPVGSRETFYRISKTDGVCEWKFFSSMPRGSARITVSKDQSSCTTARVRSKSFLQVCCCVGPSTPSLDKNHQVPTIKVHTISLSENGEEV

[4] = target: T1, Alpha-1B adrenergic receptor; test: Antagonist activity against human cloned adrenergic Alpha-1B receptor expressed in HEK293 cells assessed as inhibition of norepinephrine-induced [3H]inositol phosphate hydrolysis by scintillation counting; format: functional, cell-based
Procedure, shortened: (§2)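 HEK293 cells stably transfected with human α1A-, α1B- or α1D-AR cDNA were prelabelled with myo-[3H]inositol, then given Krebs Ringer bicarbonate buffer with LiCl. Cells were incubated 60 min with or without NE and graded compound concentrations. The reaction was stopped with 20 mM formic acid. [3H]InsPs were isolated by anion exchange and counted by scintillation. Values (±SE) came from concentration-response inhibition curves.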

[5] = target: T4, Alpha-1B adrenergic receptor (Homo sapiens) (UniProt P35368); test: Antagonist activity at human adrenergic Alpha-1B receptor expressed in HEK293 cells assessed as [3H]inositol phosphate formation at 10 uM by scintillation counting; format: functional, cell-based
T4 sequence (whole entry): T1 sequence (P35368 whole entry)
Procedure, shortened: (§3)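 Stably transfected HEK293 cells expressing human α1A-, α1B- or α1D-AR were labelled with myo-[3H]inositol and moved to Krebs Ringer bicarbonate buffer containing LiCl. They were incubated 60 min with or without NE, in the presence or absence of test compound. After a formic acid stop and sonication, [3H]InsPs were separated by anion-exchange chromatography and counted by scintillation.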

[6] = target: T2, Alpha-1D adrenergic receptor; test: Antagonist activity against human cloned adrenergic Alpha-1D receptor expressed in HEK293 cells assessed as inhibition of norepinephrine-induced [3H]inositol phosphate hydrolysis by scintillation counting; format: functional, cell-based; procedure, shortened: as §2
[7] = target: T3, Alpha-1A adrenergic receptor; test: Antagonist activity at human adrenergic alpha1A receptor expressed in HEK293 cells assessed as inhibition of norepinephrine-induced [3H]inositol phosphate hydrolysis by scintillation counting; format: functional, cell-based; procedure, shortened: as §2
[8] = target: T5, Alpha-1D adrenergic receptor (Homo sapiens) (UniProt P25100); test: Antagonist activity at human adrenergic Alpha-1D receptor expressed in HEK293 cells assessed as [3H]inositol phosphate formation at 10 uM by scintillation counting; format: functional, cell-based; procedure, shortened: as §3
T5 sequence (whole entry): T2 sequence (P25100 whole entry)

[9] = target: T6, Alpha-1A adrenergic receptor (Homo sapiens) (UniProt P35348); test: Antagonist activity at human adrenergic alpha1A receptor expressed in HEK293 cells assessed as [3H]inositol phosphate formation at 10 uM by scintillation counting; format: functional, cell-based; procedure, shortened: as §3
T6 sequence (whole entry): T3 sequence (P35348 whole entry)

[10] = target: T1, Alpha-1B adrenergic receptor; test: Binding affinity to adrenergic Alpha-1B receptor
Procedure, shortened: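 Human α1B-adrenoceptor stably expressed in HEK293 cells, transfected with a pRSVICAT vector and selected with geneticin. Membranes were prepared by scraping cells, homogenizing them and centrifuging at 30,000 × g for 10 min. Values are pKi, mean ± SE of three experiments run in duplicate.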

SMILES	Ki [1]	Ki [2]	Ki [3]	also measured
COc1ccc(Cl)cc1N1CCN(CCCCN2C(=O)CC(c3ccccc3)CC2=O)CC1	0.107 µM	0.0389 µM	0.0363 µM	
COc1ccccc1N1CCN(CCCCN2C(=O)CC3(CCc4ccccc43)CC2=O)CC1	0.0724 µM	0.0162 µM	0.00977 µM	Ki [4]: 0.02 µM; Activity [5]: inactive; Ki [6]: 0.00501 µM; Ki [7]: 0.01 µM; Activity [8]: inactive; Activity [9]: inactive
O=C1CC(c2ccccc2)CC(=O)N1CCCCN1CCN(c2ccccc2Cl)CC1	0.0302 µM	0.0339 µM	0.0158 µM	
COc1ccccc1N1CCN(CCCN2C(=O)CC3(CCc4ccccc43)CC2=O)CC1	0.234 µM	0.0759 µM	0.0631 µM	
COc1ccccc1N1CCN(CCCN2C(=O)CC(c3ccc([N+](=O)[O-])cc3)CC2=O)CC1	0.129 µM	0.0676 µM	0.0141 µM	
COc1ccc(Cl)cc1N1CCN(CCCN2C(=O)CC(C)(c3ccccc3)CC2=O)CC1	0.195 µM	0.0977 µM	0.0347 µM	
COc1ccccc1N1CCN(CCn2c(=O)[nH]c3c([nH]c4ccccc43)c2=O)CC1				pKi ([3]; hek293): 9.57
COc1ccccc1N1CCN(CCCN2C(=O)CC(c3ccc(Cl)cc3)CC2=O)CC1	0.126 µM	0.0692 µM	0.0282 µM	
COc1ccccc1N1CCN(CCCCN2C(=O)CC(c3ccccc3)CC2=O)CC1	0.024 µM	0.0158 µM	0.00182 µM	Ki [4]: 0.00398 µM; Activity [5]: inactive; Ki [6]: 0.002 µM; Ki [7]: 0.00251 µM; Activity [8]: inactive; Activity [9]: inactive
COc1ccccc1N1CCN(CCCCN2C(=O)CC(c3ccc(Cl)cc3)CC2=O)CC1	0.245 µM	0.0724 µM	0.0676 µM	
O=C1CC(c2ccc(Cl)cc2)CC(=O)N1CCCN1CCN(c2ccccc2Cl)CC1	0.135 µM	0.0631 µM	0.049 µM	
O=C1CC(c2ccccc2)CC(=O)N1CCN1CCN(c2ccccc2Cl)CC1	2.24 µM	0.631 µM	3.24 µM	
COc1ccccc1N1CCN(CCCCN2C(=O)CC(c3ccc([N+](=O)[O-])cc3)CC2=O)CC1	0.209 µM	0.0537 µM	0.0209 µM	
COc1ccccc1N1CCN(CCN2C(=O)CC(c3ccc(Cl)cc3)CC2=O)CC1	0.112 µM	0.692 µM	1.7 µM	
O=C1CC(c2ccc(Cl)cc2)CC(=O)N1CCN1CCN(c2ccccc2Cl)CC1	10 µM	1.51 µM	6.92 µM	
COc1ccccc1N1CCN(CCN2C(=O)CC3(CCc4ccccc43)CC2=O)CC1	5.01 µM	0.912 µM	3.39 µM	
COc1ccc(Cl)cc1N1CCN(CCCCN2C(=O)CC(C)(c3ccccc3)CC2=O)CC1	0.151 µM	0.0776 µM	0.0955 µM	
COc1ccccc1N1CCN(CCCCCN2C(=O)CC(c3ccccc3)CC2=O)CC1	0.0977 µM	0.0309 µM	0.0219 µM	
COc1ccccc1N1CCN(CCCN2C(=O)CC(C)(c3ccccc3)CC2=O)CC1	0.129 µM	0.0513 µM	0.0102 µM	
COc1ccccc1N1CCN(CCN2C(=O)CC(c3ccccc3)CC2=O)CC1	7.41 µM	1.32 µM	3.47 µM	
COc1ccccc1N1CCN(CCCN2C(=O)CC(c3ccccc3)CC2=O)CC1	0.112 µM	0.0457 µM	0.0468 µM	
COc1ccccc1N1CCN(CCCCN2C(=O)CC(C)(c3ccccc3)CC2=O)CC1	0.0562 µM	0.0145 µM	0.0224 µM	Ki [4]: 0.00794 µM; Activity [5]: inactive; Ki [6]: 0.000501 µM; Ki [7]: 0.0316 µM; Activity [8]: inactive; Activity [9]: inactive
CC(C)(C)c1ccc(N2CCN(CCn3c(=O)[nH]c4c([nH]c5ccccc54)c3=O)CC2)cc1				pKi ([2]; hek293): 7.7
O=C1CC(c2ccccc2)CC(=O)N1CCCN1CCN(c2ccccc2Cl)CC1	0.112 µM	0.0437 µM	0.0479 µM	
COc1ccccc1N1CCN(CCN2C(=O)CC3(CCCC3)CC2=O)CC1				Ki [10]: 0.0501 µM
COc1ccc(Cl)cc1N1CCN(CCCN2C(=O)CC(c3ccccc3)CC2=O)CC1	0.331 µM	0.389 µM	0.191 µM	
